Values after ≈ are worked out from the molar mass of the structure shown.
Columns and labels:
Format in all cases: functional
[1] = tested on: Staphylococcus aureus; assay: Antibacterial activity against Staphylococcus aureus ATCC 25923 after 18 hrs by broth microdilution method; details: ATCC 25923, 18 h
Outline: (§1)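 MIC by broth microdilution per ISO 20776-1:2006 and CLSI M07-A8. Inoculum 10^6 cfu/ml in Mueller-Hinton broth with compound serially diluted, final concentrations 2 to 128 ug/ml, duplicate rows, no-drug growth control. Incubation 18 h at 37 °C. MIC taken as lowest concentration giving complete inhibition of visible growth. Each compound tested at least twice.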

[2] = tested on: Staphylococcus aureus; assay: Antibacterial activity against Staphylococcus aureus ATCC 29213 after 18 hrs by broth microdilution method; details: ATCC 29213, 18 h; outline: as §1
[3] = tested on: Staphylococcus aureus; assay: Antibacterial activity against Staphylococcus aureus ATCC 9144 after 18 hrs by broth microdilution method; details: ATCC 9144, 18 h; outline: as §1
[4] = tested on: Staphylococcus aureus; assay: Antibacterial activity against Staphylococcus aureus ATCC 6538 after 18 hrs by broth microdilution method; details: ATCC 6538, 18 h; outline: as §1
[5] = tested on: Staphylococcus aureus; assay: Antibacterial activity against Staphylococcus aureus CIP 65.6 after 18 hrs by broth microdilution method; details: CIP 65.6, 18 h; outline: as §1
[6] = tested on: Staphylococcus aureus; assay: Antibacterial activity against Staphylococcus aureus CIP 103428 after 18 hrs by broth microdilution method; details: CIP 103428, 18 h; outline: as §1
[7] = tested on: Staphylococcus aureus; assay: Antibacterial activity against methicillin-resistant Staphylococcus aureus CIP 65.25 after 18 hrs by broth microdilution method; details: CIP 65.25, 18 h
Outline: (§2)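 Broth microdilution following ISO 20776-1:2006 and CLSI M07-A8, in Mueller-Hinton broth. Inoculum was 10^6 cfu/ml, with compound serial dilutions spanning 2 to 128 ug/ml and a compound-free growth control well. Plates were incubated 18 h at 37 °C. MIC was the lowest concentration giving complete inhibition of visible growth. Each compound was tested at least twice.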

[8] = tested on: Staphylococcus aureus; assay: Antibacterial activity against methicillin-resistant Staphylococcus aureus ATCC 33592 after 18 hrs by broth microdilution method; details: ATCC 33592, 18 h; outline: as §2
[9] = tested on: Staphylococcus aureus; assay: Antibacterial activity against vancomycin intermediate Staphylococcus aureus […] after 18 hrs by broth microdilution method; outline: as §2
[10] = tested on: Staphylococcus epidermidis; assay: Antibacterial activity against Staphylococcus epidermidis ATCC 12228 after 18 hrs by broth microdilution method; details: ATCC 12228, 18 h; outline: as §1
[11] = tested on: Staphylococcus epidermidis; assay: Antibacterial activity against Staphylococcus epidermidis CIP 81.55 after 18 hrs by broth microdilution method; details: CIP 81.55, 18 h; outline: as §1
[12] = tested on: Staphylococcus epidermidis; assay: Antibacterial activity against Staphylococcus epidermidis CIP 103627 after 18 hrs by broth microdilution method; details: CIP 103627, 18 h; outline: as §1
[13] = tested on: Streptococcus pneumoniae; assay: Antibacterial activity against Streptococcus pneumoniae ATCC 49619 after 18 hrs by broth microdilution method; details: ATCC 49619, 18 h
Outline: (§3)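 MIC by broth microdilution per ISO 20776-1:2006 and CLSI M07-A8. Inoculum 10^6 cfu/ml in Mueller-Hinton broth […]. Compound serially diluted, final 2 to 128 ug/ml, duplicate rows, no-drug growth control. Read after 18 h at 37 °C as lowest concentration fully inhibiting visible growth. At least two experiments.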

[14] = tested on: Streptococcus pneumoniae; assay: Antibacterial activity against Streptococcus pneumoniae ATCC 6303 after 18 hrs by broth microdilution method; details: ATCC 6303, 18 h; outline: as §3

| Compound | MIC [1] [µg/mL] | MIC [2] [µg/mL] | MIC [3] [µg/mL] | MIC [4] [µg/mL] | MIC [5] [µg/mL] | MIC [6] [µg/mL] | MIC [7] [µg/mL] | MIC [8] [µg/mL] | MIC [9] [µg/mL] | MIC [10] [µg/mL] | MIC [11] [µg/mL] | MIC [12] [µg/mL] | MIC [13] [µg/mL] | MIC [14] [µg/mL] |
| --- | --- | --- | --- | --- | --- | --- | --- | --- | --- | --- | --- | --- | --- | --- |
| CC(C)(C)OC(=O)NCC(c1c[nH]c2ccccc12)N(O)Cc1ccccc1 (stereo not given) | > 128 | > 128 | > 128 | > 128 | > 128 | > 128 | > 128 | > 128 | > 128 | > 128 | > 128 | > 128 | > 128 | > 128 |
| CC(C)(C)OC(=O)NCC(NO)c1c[nH]c2ccc(Br)cc12 (stereo not given) | 32 (≈ 86.4 µM) | 32 (≈ 86.4 µM) | 32 (≈ 86.4 µM) | 32 (≈ 86.4 µM) | 32 (≈ 86.4 µM) | 32 (≈ 86.4 µM) | – | – | – | 64 (≈ 173 µM) | 64 (≈ 173 µM) | 64 (≈ 173 µM) | – | – |
| CC(c1c[nH]c2ccc(F)cc12)N(O)Cc1ccccc1 (stereo not given) | > 128 | > 128 | > 128 | > 128 | > 128 | > 128 | > 128 | > 128 | > 128 | > 128 | > 128 | > 128 | > 128 | > 128 |
| CC(C)(C)OC(=O)NCC(c1c[nH]c2ccc(F)cc12)N(O)Cc1ccccc1 (stereo not given) | > 128 | > 128 | > 128 | > 128 | > 128 | > 128 | > 128 | > 128 | > 128 | > 128 | > 128 | > 128 | > 128 | > 128 |
| CC(C)(C)OC(=O)NCC(NO)c1c[nH]c2cc(F)ccc12 (stereo not given) | > 128 | > 128 | > 128 | > 128 | > 128 | > 128 | – | – | – | > 128 | > 128 | > 128 | – | – |
| CC(NO)c1c[nH]c2ccc(Br)cc12 (stereo not given) | 64 (≈ 251 µM) | 64 (≈ 251 µM) | 64 (≈ 251 µM) | 64 (≈ 251 µM) | 64 (≈ 251 µM) | 64 (≈ 251 µM) | – | – | – | 64 (≈ 251 µM) | 64 (≈ 251 µM) | 64 (≈ 251 µM) | – | – |
| CC(C)CC(c1c[nH]c2ccc(I)cc12)N(O)Cc1ccccc1 (stereo not given) | > 128 | > 128 | > 128 | > 128 | > 128 | > 128 | > 128 | > 128 | > 128 | > 128 | > 128 | > 128 | > 128 | > 128 |
| CC(C)(C)OC(=O)NCC(NO)c1c[nH]c2cc(Br)ccc12 (stereo not given) | 64 (≈ 173 µM) | 64 (≈ 173 µM) | 64 (≈ 173 µM) | 64 (≈ 173 µM) | 64 (≈ 173 µM) | 64 (≈ 173 µM) | – | – | – | 64 (≈ 173 µM) | 64 (≈ 173 µM) | 64 (≈ 173 µM) | – | – |
| CC(NO)c1c[nH]c2ccc(F)cc12 (stereo not given) | 64 (≈ 330 µM) | 64 (≈ 330 µM) | 64 (≈ 330 µM) | 64 (≈ 330 µM) | 64 (≈ 330 µM) | 64 (≈ 330 µM) | – | – | – | 64 (≈ 330 µM) | 64 (≈ 330 µM) | 64 (≈ 330 µM) | – | – |
| CC(C)CC(c1c[nH]c2ccc(Br)cc12)N(O)Cc1ccccc1 (stereo not given) | > 128 | > 128 | > 128 | > 128 | > 128 | > 128 | > 128 | > 128 | > 128 | > 128 | > 128 | > 128 | > 128 | > 128 |
| CC(C)(C)OC(=O)NCC(NO)c1c[nH]c2ccccc12 (stereo not given) | > 128 | > 128 | > 128 | > 128 | > 128 | > 128 | – | – | – | > 128 | > 128 | > 128 | – | – |
| CC(C)CC(c1c[nH]c2ccc(Cl)cc12)N(O)Cc1ccccc1 (stereo not given) | > 128 | > 128 | > 128 | > 128 | > 128 | > 128 | > 128 | > 128 | > 128 | > 128 | > 128 | > 128 | > 128 | > 128 |
| CC(NO)c1c[nH]c2ccccc12 (stereo not given) | 128 (≈ 726 µM) | 128 (≈ 726 µM) | 128 (≈ 726 µM) | 128 (≈ 726 µM) | 128 (≈ 726 µM) | 128 (≈ 726 µM) | – | – | – | 64 (≈ 363 µM) | 64 (≈ 363 µM) | 64 (≈ 363 µM) | – | – |
| CC(C)(C)OC(=O)NCC(c1c[nH]c2cccc(Br)c12)N(O)Cc1ccccc1 (stereo not given) | > 128 | > 128 | > 128 | > 128 | > 128 | > 128 | > 128 | > 128 | > 128 | > 128 | > 128 | > 128 | > 128 | > 128 |
| CC(c1c[nH]c2ccc(I)cc12)N(O)Cc1ccccc1 (stereo not given) | > 128 | > 128 | > 128 | > 128 | > 128 | > 128 | > 128 | > 128 | > 128 | > 128 | > 128 | > 128 | > 128 | > 128 |
| CC(c1c[nH]c2ccc(Br)cc12)N(O)Cc1ccccc1 (stereo not given) | > 128 | > 128 | > 128 | > 128 | > 128 | > 128 | > 128 | > 128 | > 128 | > 128 | > 128 | > 128 | > 128 | > 128 |
| CC(c1c[nH]c2ccccc12)N(O)Cc1ccccc1 (stereo not given) | 128 (≈ 481 µM) | 128 (≈ 481 µM) | 128 (≈ 481 µM) | 128 (≈ 481 µM) | 128 (≈ 481 µM) | 128 (≈ 481 µM) | – | – | – | 64 (≈ 240 µM) | 64 (≈ 240 µM) | 64 (≈ 240 µM) | – | – |
| CC(C)(C)OC(=O)NCC(NO)c1c[nH]c2cc(Cl)ccc12 (stereo not given) | 128 (≈ 393 µM) | 128 (≈ 393 µM) | 128 (≈ 393 µM) | 128 (≈ 393 µM) | 128 (≈ 393 µM) | 128 (≈ 393 µM) | – | – | – | > 128 | > 128 | > 128 | – | – |
| CC(C)CC(c1c[nH]c2ccc(F)cc12)N(O)Cc1ccccc1 (stereo not given) | 64 (≈ 196 µM) | 64 (≈ 196 µM) | 64 (≈ 196 µM) | 64 (≈ 196 µM) | 64 (≈ 196 µM) | 64 (≈ 196 µM) | 128 (≈ 392 µM) | 128 (≈ 392 µM) | 128 (≈ 392 µM) | 64 (≈ 196 µM) | 64 (≈ 196 µM) | 64 (≈ 196 µM) | 128 (≈ 392 µM) | 128 (≈ 392 µM) |
| CC(C)(C)OC(=O)NCC(c1c[nH]c2cc(F)ccc12)N(O)Cc1ccccc1 (stereo not given) | > 128 | > 128 | > 128 | > 128 | > 128 | > 128 | > 128 | > 128 | > 128 | > 128 | > 128 | > 128 | > 128 | > 128 |
| CC(C)(C)OC(=O)NCC(NO)c1c[nH]c2ccc(F)cc12 (stereo not given) | > 128 | > 128 | > 128 | > 128 | > 128 | > 128 | – | – | – | > 128 | > 128 | > 128 | – | – |
| CC(C)(C)OC(=O)NCC(NO)c1c[nH]c2ccc(I)cc12 (stereo not given) | 32 (≈ 76.7 µM) | 32 (≈ 76.7 µM) | 32 (≈ 76.7 µM) | 32 (≈ 76.7 µM) | 32 (≈ 76.7 µM) | 32 (≈ 76.7 µM) | – | – | – | 64 (≈ 153 µM) | 64 (≈ 153 µM) | 64 (≈ 153 µM) | – | – |
| CC(C)(C)OC(=O)NCC(NO)c1c[nH]c2cccc(Br)c12 (stereo not given) | 128 (≈ 346 µM) | 128 (≈ 346 µM) | 128 (≈ 346 µM) | 128 (≈ 346 µM) | 128 (≈ 346 µM) | 128 (≈ 346 µM) | – | – | – | 128 (≈ 346 µM) | 128 (≈ 346 µM) | 128 (≈ 346 µM) | – | – |
| CC(c1c[nH]c2ccc(Cl)cc12)N(O)Cc1ccccc1 (stereo not given) | > 128 | > 128 | > 128 | > 128 | > 128 | > 128 | > 128 | > 128 | > 128 | > 128 | > 128 | > 128 | > 128 | > 128 |
| CC(C)(C)OC(=O)NCC(NO)c1c[nH]c2ccc(Cl)cc12 (stereo not given) | 64 (≈ 196 µM) | 64 (≈ 196 µM) | 64 (≈ 196 µM) | 64 (≈ 196 µM) | 64 (≈ 196 µM) | 64 (≈ 196 µM) | – | – | – | 64 (≈ 196 µM) | 64 (≈ 196 µM) | 64 (≈ 196 µM) | – | – |
